Bioassay records deposited in PubChem by several laboratories.
HIF activator = HIF pathway transcriptional activation. actives 0.32% (n = 300,000). AID 1910. activation, % at 7.5 µM (by protocol). U2OS HRE-luciferase reporter, luminescence; normalized: DMSO 0%, desferrioxamine 100%;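 active = mean activation of at least 10% of the iron chelator positive control signal, with at least half of replicates also reaching 10%; inconclusive = mean and replicate majority disagree about reaching 10%; inactive = mean and most replicates under 10%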
Calb FLC = C. albicans growth modulation with fluconazole; C. albicans CaCi-2 (fluconazole-resistant clinical isolate) + fluconazole, Alamar Blue growth, 48 h; growth inhibition, % (no concentration beside the values); actives 0.57% (n = 300,000);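 active = growth inhibition above about 58% in most replicates, limit read from the data, passing the limit was not always enough; inconclusive = exactly half the replicates above a set limit; inactive = most replicates below a set limit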;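 also: all wells also contain fluconazole at 8 µg/ml as a sub-toxic cotreatment; 0% = median of DMSO wells and 100% = median of geldanamycin control wells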
FXN GAA850 act = increases GAA850 frataxin promoter reporter activity. HEK293 lucGAA850 FXN promoter luciferase reporter, 24 h; percent of 10 µM SAHA response. activation, % at 6 µM. actives 0.56% (n = 360,000). AID 540364;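 active = activation above the average of all compounds screened plus 3 SD, cutoff fixed separately per campaign, cut at about 7.5% in these data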;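 also: 0% = DMSO wells and 100% = 10 µM SAHA wells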
Neddyl block = blocks human cullin neddylation. actives 0.58% (n = 360,000). inhibition, % at 25 µM. P61081+Q13564. TR-FRET cullin neddylation, biochemical; in the data active = inhibition above about 36%
proCasp3 act = activators of human procaspase-3. actives 0.11% (n = 330,000). activation, % at 8.5 µM. recombinant procaspase-3 D3A, Ac-DEVD-pNA absorbance 405 nm;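 active = activation above the mean of all tested compounds plus 3 SD, cut at about 21% in these data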;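 also: 0% = DMSO alone and 100% = DMSO wells spiked with extra 5 µM PC-3 D3A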
Target sequence (P42574 whole entry D9A/D28A/D175A): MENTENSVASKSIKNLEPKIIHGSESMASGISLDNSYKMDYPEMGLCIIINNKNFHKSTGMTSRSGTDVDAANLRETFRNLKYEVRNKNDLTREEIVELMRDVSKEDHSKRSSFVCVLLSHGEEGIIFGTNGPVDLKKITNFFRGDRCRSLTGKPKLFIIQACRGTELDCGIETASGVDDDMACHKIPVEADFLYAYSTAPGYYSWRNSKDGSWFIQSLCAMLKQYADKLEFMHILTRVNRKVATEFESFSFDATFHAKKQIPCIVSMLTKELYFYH
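Technique: 405 nm absorbance of p-nitroaniline, reads at 0 and 120 min; Test system: Procaspase-3 D3A mutant; Incubation: 1 h enzyme-compound preincubation, then 2 h substrate reaction, 25 °C; Repeats: singlicate, each compound tested once; Benchmarks: low control DMSO wells, high control DMSO plus 5 µM PC-3 D3A.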
procasp7 counter = activates human procaspase-7, counter-screen for procaspase-3 activators. P55210. recombinant procaspase-7, Ac-DEVD-pNA absorbance 405 nm; D23A/D198A/D206A triple mutant, cannot self-cleave; scale: DMSO 0, 5 µM enzyme 100. activation, % at 8.5 µM. actives 0.093% (n = 330,000). AID 463210;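 active = percent activation above the screen-wide mean plus 3 SD, cut at about 25% in these data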
Target sequence (P55210 whole entry D23A/D198A/D206A): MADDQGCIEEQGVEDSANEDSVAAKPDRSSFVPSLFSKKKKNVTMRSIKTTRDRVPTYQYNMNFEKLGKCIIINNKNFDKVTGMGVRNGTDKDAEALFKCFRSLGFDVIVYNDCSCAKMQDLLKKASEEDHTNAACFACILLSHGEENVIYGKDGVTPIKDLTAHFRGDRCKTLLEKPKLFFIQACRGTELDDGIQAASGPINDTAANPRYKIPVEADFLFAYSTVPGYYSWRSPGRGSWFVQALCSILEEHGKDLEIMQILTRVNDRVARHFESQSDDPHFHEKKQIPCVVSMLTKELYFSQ
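System: Uncleavable procaspase-7 mutant enzyme; Amount: 2 µM procaspase-7 mutant as dispensed; Schedule: 1 h compound preincubation, 2 h substrate cleavage, 25 °C; Measured by: 405 nm absorbance of p-nitroaniline; Evaluation: percent activation from buffer-corrected 0–120 min absorbance change; Control set: low DMSO alone, high DMSO plus 5 µM PC-7.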
GAA30 FXN cntr = activates GAA30 frataxin promoter, counter-screen for GAA850 activators. activation, % at 6 µM. AID 588350. actives 66% (n = 1,900). HEK293 lucGAA30 FXN promoter luciferase, 24 h; DMSO = 0%, 5 µM ipriflavone = 100%. shares compounds with FXN GAA850 act;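 active = mean activation above the mean of solvent-only control wells plus 3 SD, cut at about 22% in these data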;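 also: counterscreen of GAA850 promoter hits where activity marks nonselective or luminescence artifacts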
FXN GAA850 conf = confirmation of GAA850 frataxin (FXN) promoter activators. shares compounds with FXN GAA850 act. HEK293 lucGAA850 FXN promoter luciferase reporter, 24 h; 100% = activation by SAHA. activation, % at 6 µM. actives 86% (n = 1,900);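 active = mean activation above a set limit taken from the primary screen, cut at about 8% in these data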;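 also: 0% = DMSO wells and 100% = 10 µM SAHA wells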
Active calls of the source: *; i = inactive; ? = inconclusive; / = not tested or not shown. A selection: hits, their analogues and other compounds. The true share with any hit is near 1.9%.

SMILES	HIF activator	Calb FLC	FXN GAA850 act	Neddyl block	proCasp3 act	procasp7 counter	GAA30 FXN cntr	FXN GAA850 conf
CCOC(=O)c1sc(-c2ccc(OC)cc2)cc1N	3	-56	9.7*	6	-2	4	109*	30*
Cc1cccn2c(=O)c3cc(C(=O)N4c5ccccc5CC4C)n(C)c3nc12 (stereo not drawn)	0	3	-1	/	10	6	/	/
COc1ccc(CCNS(=O)(=O)CCNC(=O)c2ccc(OC)cc2)cc1	0	4	2	17	3	1	/	/
CCCCN(C(=O)c1ccc(N2CCCC2=O)cc1)c1c(N)n(CCC)c(=O)[nH]c1=O	/	/	0	11	-2	3	/	/
CCC[C@H](CN[C@@H](CNC)[C@H](C)CC)NCCc1cc(C(F)(F)F)cc(C(F)(F)F)c1	0	-37	1	-15	-4	-3	/	/
COc1cccc(C(NC(C)=O)c2nc(-c3cccc(C(=O)O)c3)cs2)c1 (stereo not drawn)	/	/	-1	0	/	/	/	/
O=C(Nc1ccc(Cl)cc1)C1CCCCN1S(=O)(=O)c1ccccc1 (stereo not drawn)	/	/	7.9*	7	1	4	24*	8.3*
CCOC(=O)c1sc(=NC(=O)c2cccs2)n(C)c1C	-1	6	7	-34	13	-2	/	/
O=C(N(c1ccccn1)c1ccccn1)C12CC3CC(CC(Cl)(C3)C1)C2	-1	10	8.4*	6	-1	2	18	6
Cc1cc(-c2ccccc2)nc(SCc2ccc(C(=O)O)cc2)n1	-1	-3	3	-7	/	/	/	/
COc1ccc(C)cc1NC(=O)CN(C)C1CCCCC1	0	-3	0	1	2	-3	/	/
CN=c1scc(-c2ccco2)n1/N=C/c1ccc(O)c(O)c1	-2	-1	16*	-2	/	/	44*	23*
Cc1cc(-c2nnco2)c(C)n1-c1ccc(F)cc1	1	-7	7.7*	2	2	1	53*	22*
COc1ccc(S(=O)(=O)NC(=O)C2(C)CCN2C(=O)C2(c3ccccc3)CC2)cc1 (stereo not drawn)	/	/	1	-6	/	/	/	/
O=S(=O)(c1cccs1)N1CCN(c2ccccc2F)CC1	2	2	7.7*	-6	-2	-12	12	7
CN(C)c1ccc(C(c2ccc(N(C)C)cc2)C(O)c2ccccc2)cc1 (stereo not drawn)	/	/	-11	0	/	/	/	/
C=CCNc1nc2c(c(=O)n(C)c(=O)n2C)n1Cc1ccc(F)cc1	0	7	11*	-2	11	0	-4	1
C#CC[N+](C)(C)CCCCCCCCCC	0	-25	-3	-3	6	2	/	/
O=C(NC1CCCCC1)C(c1cccs1)N(C(=O)Cc1c[nH]c2ccccc12)c1ccc(F)cc1 (stereo not drawn)	0	42	10*	0	-5	-1	13	6
CCN(C[C@H]1N[C@@](CC)(C(=O)OC)[C@H]2C(=O)N(Cc3ccccc3)C(=O)[C@@H]12)C(=O)Nc1ccc(C(F)(F)F)cc1	/	/	8.4*	4	-4	-1	27*	14*
Clc1ccc(-c2cnc3cccnn23)cc1	/	/	9.0*	/	/	/	38*	15*
CC(Oc1ccc(C(C)(C)C)cc1)C(=O)NCC(c1ccco1)N1CCCC1 (stereo not drawn)	/	/	8.4*	1	-1	4	16	9.6*
O=C(COC(=O)c1cc(-c2ccccc2)nc2ccccc12)NC1CC1	/	/	0	-1	3	-3	/	/
O=c1nc2c(-c3ccccc3F)n[nH]n2c2ccccc12	3	60	6	/	4	18	/	/
O=C(Cn1cc(SCc2ccccc2Cl)c2ccccc21)N1CCOCC1	2	14	9.9*	-8	2	1	133*	43*
SMILES	HIF activator	Calb FLC	FXN GAA850 act	Neddyl block	proCasp3 act	procasp7 counter	GAA30 FXN cntr	FXN GAA850 conf
O=[N+]([O-])c1ccc(Sc2nc3ccccc3o2)c([N+](=O)[O-])c1	4	93*	16*	-6	-6	-19	-25	46*
Cc1cc(NC(=O)CSc2nc(C(C)C)nc3sc(C)c(C)c23)no1	1	15	7.9*	-95	3	4	-6	13*
CC(O)C(O)C(O)C(O)/C=N/NC(=O)c1ccccc1 (stereo not drawn)	1	10	7.7*	-1	-7	-6	23*	7
Cc1ccsc1C(=O)N/N=C/c1ccc2c(c1)OCO2	2	5	8.8*	-6	-1	1	104*	29*
CCN(CC)C(=O)C1=C(C)N(Cc2ccccc2)C(=O)C(CC(=O)NCCN2CCOCC2)C1 (stereo not drawn)	/	/	1	-1	/	/	/	/
COC(=O)C1C(O)=C(C=Nc2ccccc2)C(=O)CC1(C)C (stereo not drawn)	-1	?	0	7	4	6	/	/
COc1cc2c3nnc(-c4ccccc4)c-3cn(Cc3ccc(F)cc3)c2cc1OC	0	5	-3	/	-17	-18	/	/
O=C(Cn1ncc(Cl)c(Cl)c1=O)N1CCOCC1	3	-5	9.3*	-13	4	-2	11	7
COc1cccc(-c2ccc(C#N)c(OC(=O)c3c(Cl)cccc3Cl)n2)c1	0	1	0	/	7	11	/	/
Nc1ccc2nc(-c3ccccc3)c(-c3ccccc3)nc2c1	-1	-3	14*	16	-9	-4	-5	11*
Cc1c(C(=O)NCc2ccco2)sc2nc(-c3ccccc3)cn12	3	-4	18*	10	-2	1	56*	29*
Fc1ccc(-c2ccc(Nc3cccc(F)c3)nn2)cc1	3	-8	8.3*	-7	-4	9	93*	31*
Cc1ccc(-c2c[n+]3c(n2-c2ccccc2)CCC3)cc1	1	-8	-1	1	-1	6	/	/
CNC(=S)Nc1ccc(-c2nc3ccc(C)cc3s2)cc1	0	41	8.4*	-49	-10	-16	114*	39*
O=C(O)c1ccc(-c2nn3c(=O)cc(N4CCNCC4)nc3s2)cc1	/	/	0	18	/	/	/	/
CC(C)C(=O)N1CCC1(C)C(=O)Nc1cccc(Oc2ccccc2)c1 (stereo not drawn)	/	/	1	-4	/	/	/	/
CC1=NC(C)(C)CC2CCC(O)C12 (stereo not drawn)	/	/	0	16	/	/	/	/
CCn1cc(CNC(=O)CSc2nc(-c3ccc(OC)c(OC)c3)cc(C(F)(F)F)n2)c(C)n1	1	8	0	/	8	-10	/	/
O=C(CNC(=O)c1ccccc1)N/N=C/c1cc(Br)ccc1O	5	3	-2	36	-6	-12	/	/
